Laboratory results as given in ChEMBL document CHEMBL1154693, “Discovery of trans-4-[1-[[2,5-Dichloro-4-(1-methyl-3-indolylcarboxamido)phenyl]acetyl]-(4S)-methoxy-(2S)-pyrrolidinylmethoxy]cyclohexanecarboxylic acid: an orally active, selective very late antigen-4 antagonist” (J Med Chem, 2009).

Legend:
Integrin alpha-4/beta-1 [1] = target: T1, Integrin alpha-4/beta-1 (Homo sapiens, UniProt P05556+P13612); assay: Inhibition of europium labeled human VCAM1/Fc chimera binding to human VLA-4 alpha-4-beta-1 expressed in Chinese hamster 4B4 cells at 1.7 uM in presence of 3% HSA by fluorimetric assay; type: cell-based
T1 sequence (P05556 whole entry): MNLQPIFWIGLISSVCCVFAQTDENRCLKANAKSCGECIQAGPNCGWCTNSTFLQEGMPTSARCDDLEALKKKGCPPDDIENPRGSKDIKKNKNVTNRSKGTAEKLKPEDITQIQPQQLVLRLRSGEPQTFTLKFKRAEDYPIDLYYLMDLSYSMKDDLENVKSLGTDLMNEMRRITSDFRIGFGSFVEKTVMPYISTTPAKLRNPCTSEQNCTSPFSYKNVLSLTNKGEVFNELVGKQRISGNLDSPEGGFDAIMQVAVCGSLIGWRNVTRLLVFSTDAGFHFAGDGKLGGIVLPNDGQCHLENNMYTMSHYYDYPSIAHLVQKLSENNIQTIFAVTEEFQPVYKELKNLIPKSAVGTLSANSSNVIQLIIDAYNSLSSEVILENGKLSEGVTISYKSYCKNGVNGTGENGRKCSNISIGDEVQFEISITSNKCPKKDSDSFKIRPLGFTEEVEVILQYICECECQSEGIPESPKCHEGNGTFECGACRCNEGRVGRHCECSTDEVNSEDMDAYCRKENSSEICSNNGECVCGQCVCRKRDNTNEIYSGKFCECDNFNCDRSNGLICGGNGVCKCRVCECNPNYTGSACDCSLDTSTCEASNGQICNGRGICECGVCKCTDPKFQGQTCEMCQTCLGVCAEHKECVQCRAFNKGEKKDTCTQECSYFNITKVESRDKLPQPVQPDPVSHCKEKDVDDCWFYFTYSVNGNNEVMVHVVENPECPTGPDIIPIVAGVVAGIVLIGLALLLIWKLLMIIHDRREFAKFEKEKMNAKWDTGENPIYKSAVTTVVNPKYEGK
T1 sequence (P13612 whole entry): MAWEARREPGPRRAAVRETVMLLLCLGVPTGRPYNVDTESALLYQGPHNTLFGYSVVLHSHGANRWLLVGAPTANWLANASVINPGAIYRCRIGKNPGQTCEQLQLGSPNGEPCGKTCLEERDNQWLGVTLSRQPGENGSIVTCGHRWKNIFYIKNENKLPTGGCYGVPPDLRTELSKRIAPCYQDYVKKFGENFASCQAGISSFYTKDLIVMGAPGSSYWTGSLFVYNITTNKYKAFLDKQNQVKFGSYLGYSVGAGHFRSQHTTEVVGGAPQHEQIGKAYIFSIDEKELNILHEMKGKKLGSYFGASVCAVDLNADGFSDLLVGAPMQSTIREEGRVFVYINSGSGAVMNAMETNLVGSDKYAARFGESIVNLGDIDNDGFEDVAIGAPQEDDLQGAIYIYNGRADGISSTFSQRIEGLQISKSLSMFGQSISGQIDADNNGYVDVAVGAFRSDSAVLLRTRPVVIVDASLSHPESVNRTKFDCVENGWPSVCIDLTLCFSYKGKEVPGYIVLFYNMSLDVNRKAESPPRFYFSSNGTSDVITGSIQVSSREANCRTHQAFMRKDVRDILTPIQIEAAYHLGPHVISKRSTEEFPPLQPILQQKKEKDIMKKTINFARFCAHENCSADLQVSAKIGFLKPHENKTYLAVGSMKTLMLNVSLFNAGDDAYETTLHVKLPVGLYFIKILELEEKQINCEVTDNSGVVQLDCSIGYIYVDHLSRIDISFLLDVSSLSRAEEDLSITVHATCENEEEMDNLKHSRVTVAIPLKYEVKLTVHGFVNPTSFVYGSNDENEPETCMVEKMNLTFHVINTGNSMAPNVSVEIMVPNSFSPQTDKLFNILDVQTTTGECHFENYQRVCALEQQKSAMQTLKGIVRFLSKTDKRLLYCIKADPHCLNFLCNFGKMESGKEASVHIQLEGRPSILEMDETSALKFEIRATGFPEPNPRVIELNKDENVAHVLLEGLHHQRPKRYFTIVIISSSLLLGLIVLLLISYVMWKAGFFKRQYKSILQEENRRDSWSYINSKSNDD
In short: (§1)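 CHO-K1 4B4 cells transfected with human α4 and β1, plated at 3 × 10⁵ cells/mL and cultured 2 days, washed with HEPES pH 7.5 buffer containing Ca, Mg, Mn. Compound plus Eu-labeled human VCAM-1/Fc (final 1 nM), with or without human serum albumin, 60 min at room temperature; washed, Eu time-resolved fluorescence read; duplicates.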

Integrin alpha-4/beta-1 [2] = target: T1, Integrin alpha-4/beta-1; assay: Inhibition of europium labeled human VCAM1/Fc chimera binding to human VLA-4 alpha-4-beta-1 expressed in Chinese hamster 4B4 cells at 1.7 uM by fluorimetric assay; type: cell-based; in short: as §1
Integrin alpha-4/beta-1 [3] = target: T1, Integrin alpha-4/beta-1; assay: Inhibition of europium labeled human VCAM1/Fc chimera binding to human VLA-4 alpha-4-beta-1 expressed in Chinese hamster 4B4 cells at 2 uM by fluorimetric assay; type: cell-based; in short: as §1
Integrin alpha-4/beta-1 [4] = target: T1, Integrin alpha-4/beta-1; assay: Inhibition of europium labeled human VCAM1/Fc chimera binding to human VLA-4 alpha-4-beta-1 expressed in Chinese hamster 4B4 cells at 2 uM in presence of 3% HSA by fluorimetric assay; type: cell-based; in short: as §1
Integrin alpha-4/beta-1 [5] = target: T1, Integrin alpha-4/beta-1; assay: Inhibition of europium labeled human VCAM1/Fc chimera binding to human VLA-4 alpha-4-beta-1 expressed in Chinese hamster 4B4 cells by fluorimetric assay; type: cell-based
[6] = Drug level in BALB/c mouse serum at 10 mg/kg, po after 15 mins; type: ADME, organism-based; design: dose 10 mg/kg, route oral; details: read-out: Drug uptake
In short: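 Serum (final 0.01-10%) assayed in the VLA-4/VCAM-1 binding assay, and concentration estimated from a calibration curve of compound spiked into untreated mouse serum.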

Integrin alpha-4/beta-1 [7] = target: T1, Integrin alpha-4/beta-1; assay: Inhibition of europium labeled human VCAM1/Fc chimera binding to human VLA-4 alpha-4-beta-1 expressed in Chinese hamster 4B4 cells in presence of 3% HSA by fluorimetric assay; type: cell-based; in short: as §1
[8] = Clearance in Sprague-Dawley rat at 1 mg/kg, iv; type: ADME, organism-based; design: dose 1 mg/kg, route intravenous; details: in vivo
In short: (§2)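 Male Sprague-Dawley rats (7 weeks), fasted 18 h, four per group. 1 mg/kg oral in 0.5% MC or iv in saline, each with 3 equiv NaOH. Plasma drawn at 0.08 (iv) or 0.25 (po), 0.5, 1, 2 and 6 h; LC/MS/MS quantitation, noncompartmental parameters.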

[9] = Volume of distribution at steady state in Sprague-Dawley rat at 1 mg/kg, iv; type: ADME, organism-based; design: dose 1 mg/kg, route intravenous; details: in vivo, read-out: Vdss; in short: as §2
[10] = Half life in Sprague-Dawley rat at 1 mg/kg, iv; type: ADME, organism-based; design: dose 1 mg/kg, route intravenous; details: in vivo; in short: as §2
[11] = Oral bioavailability in rat; details: in vivo
in vivo = details: rat, plasma
Mus musculus = assay: Antiinflammatory activity in Ascaris suum antigen-induced BALB/c AnNCrj mouse asthma model assessed as inhibition of eosinophil infiltration in BAL fluid at 5 mg.kg, po bid administered 15 mins before and 8, 24 and 32 hrs after antigen challenge measured 48 hrs after antigen challenge; type: functional
In short: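 Female BALB/c AnNCrj mice given cyclophosphamide 150 mg/kg po (day 0), sensitized ip with Ascaris suum extract plus alum on days 2 and 14, challenged intratracheally day 22. Compound in 0.5% MC/0.03% Tween 80 po 15 min before and 8, 24, 32 h after challenge; BAL at 48 h, eosinophils from total count times Wright-stained differential.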

IC50 (Integrin alpha-4/beta-1 [5]) [nM]	concentration at 0.25 h [6] [ng/mL]	IC50 (Integrin alpha-4/beta-1 [7]) [nM]	SMILES	inhibition (Integrin alpha-4/beta-1 [1]) [%]	other results
			CC(C)n1cc(C(=O)Nc2ccc(CC(=O)N3C[C@@H](F)C[C@H]3CO[C@H]3CC[C@H](C(=O)O)CC3)cc2Cl)c2ccccc21	8	inhibition (Integrin alpha-4/beta-1 [2]): 41%
			Cc1ccccc1Cc1nc2ccc(CC(=O)N3C[C@@H](F)C[C@H]3CO[C@H]3CC[C@H](C(=O)O)CC3)cc2o1		inhibition (Integrin alpha-4/beta-1 [3]): 33%; inhibition (Integrin alpha-4/beta-1 [4]): 7%
0.53	193	3.9	O=C(Nc1ccc(CC(=O)N2C[C@@H](F)C[C@H]2CO[C@H]2CC[C@H](C(=O)O)CC2)cc1Cl)c1c[nH]c2ccccc12		clearance [8]: 61.1 mL/min/kg; Vd [9]: 0.668 L/kg; half-life [10]: 12 min
			Cc1ccccc1NC(=O)Nc1ccc(CC(=O)N2C[C@@H](F)C[C@H]2COc2ccc(C(=O)O)cc2)cc1Cl		bioavailability [11]: 11%; clearance (in vivo): 31.5 mL/min/kg
2.9	9400	36	CO[C@H]1C[C@@H](CO[C@H]2CC[C@H](C(=O)O)CC2)N(C(=O)Cc2cc(Cl)c(NC(=O)c3cn(C)c4ccccc34)cc2F)C1		inhibition (INH) (Mus musculus): 30%

SMILES	IC50 (Integrin alpha-4/beta-1 [5]) [nM]	concentration at 0.25 h [6] [ng/mL]	IC50 (Integrin alpha-4/beta-1 [7]) [nM]	inhibition (Integrin alpha-4/beta-1 [1]) [%]	other results
CCn1cc(C(=O)Nc2ccc(CC(=O)N3C[C@@H](F)C[C@H]3CO[C@H]3CC[C@H](C(=O)O)CC3)cc2Cl)c2ccccc21	204			21	
